Experimental data published in ChEMBL document CHEMBL1125520, “Improved brain delivery of AZT using a glycosyl phosphotriester prodrug” (1992).

Key:
Mus musculus [1] = assay: In Vivo detection of total AZT in Mice brains after oral administration of 58.33 mg/kg after 48 hr; assay type: functional
How it was run: (§1)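 Male Swiss mice (18–20 g) dosed orally with a 3 mM solution in […] vehicle; decapitated at 0.5–48 h. Brains were homogenized in acetonitrile-water (3:1), centrifuged at 6000g for 40 min at 4 °C, lyophilized, redissolved in water and filtered (0.45 µm). Reversed-phase C18 column-switching HPLC with diode-array detection; standard spiking; vehicle-fed controls. Three mice per point, triplicates.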

Mus musculus [2] = assay: In Vivo detection in Mice plasma after oral administration of 58.33 mg/kg detected in the form of AZT after 24 hr; assay type: functional, organism-based; set-up: dose 58.33 mg/kg
Mus musculus [3] = assay: In Vivo detection in Mice plasma after oral administration of 58.33 mg/kg detected in the form of AZT phosphodiester 3 after 24 hr; assay type: functional, organism-based; set-up: dose 58.33 mg/kg
How it was run: (§2)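 Male Swiss mice (18–20 g, six weeks old) given the test substance or vehicle ([…]) by gavage as a 3 mM solution (1.5 µmol/mouse). Aortic blood was collected into heparinized tubes at 0.5–48 h and centrifuged at 13000g for 10 min. Plasma was stored at -22 °C and analysed by HPLC. Three mice were used per time point, in triplicate. Values were not corrected for recovery.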

Mus musculus [4] = assay: In Vivo detection in Mice plasma after oral administration of 58.33 mg/kg detected in the form of AZT phosphodiester 3 after 48 hr; assay type: functional, organism-based; set-up: dose 58.33 mg/kg; how it was run: as §2
Mus musculus [5] = assay: In Vivo detection in Mice brains after oral administration of 58.33 mg/kg detected in the form of AZT phosphodiester 2 after 0.5 hr; assay type: functional
Mus musculus [6] = assay: In Vivo detection in Mice brains after oral administration of 58.33 mg/kg detected in the form of AZT phosphodiester 3 after 8 hr; assay type: functional
Mus musculus [7] = assay: In Vivo detection in Mice brains after oral administration of 58.33 mg/kg detected in the form of AZT 5`-P after 4 hr; assay type: functional
Mus musculus [8] = assay: In Vivo detection of total AZT in Mice plasma after oral administration of 58.33 mg/kg after 0.5 hr; assay type: functional, organism-based; set-up: dose 58.33 mg/kg; how it was run: as §2
Mus musculus [9] = assay: In Vivo detection of total AZT in Mice plasma after oral administration of 58.33 mg/kg after 48 hr; assay type: functional, organism-based; set-up: dose 58.33 mg/kg; how it was run: as §2
Mus musculus [10] = assay: In Vivo detection in Mice brains after oral administration of 58.33 mg/kg detected in the form of AZT after 2 hr; assay type: functional
Mus musculus [11] = assay: In Vivo detection in Mice brains after oral administration of 58.33 mg/kg detected in the form of AZT 5`-P after 0.5 hr; assay type: functional
Mus musculus [12] = assay: In Vivo detection in Mice plasma after oral administration of 58.33 mg/kg detected in the form of AZT 5`-P after 1 hr; assay type: functional, organism-based; set-up: dose 58.33 mg/kg
Mus musculus [13] = assay: In Vivo detection in Mice plasma after oral administration of 58.33 mg/kg detected in the form of AZT phosphodiester 2 after 8 hr; assay type: functional, organism-based; set-up: dose 58.33 mg/kg; how it was run: as §2
Mus musculus [14] = assay: In Vivo detection in Mice brains after oral administration of 58.33 mg/kg detected in the form of AZT 5`-P after 48 hr; assay type: functional
Mus musculus [15] = assay: In Vivo detection of total AZT in Mice plasma after oral administration of 58.33 mg/kg after 24 hr; assay type: functional, organism-based; set-up: dose 58.33 mg/kg; how it was run: as §2
Mus musculus [16] = assay: In Vivo detection in Mice brains after oral administration of 58.33 mg/kg detected in the form of AZT after 4 hr; assay type: functional
Mus musculus [17] = assay: In Vivo detection in Mice brains after oral administration of 58.33 mg/kg detected in the form of AZT phosphodiester 2 after 1 hr; assay type: functional
Mus musculus [18] = assay: In Vivo detection of total AZT in Mice plasma after oral administration of 58.33 mg/kg after 8 hr; assay type: functional, organism-based; set-up: dose 58.33 mg/kg; how it was run: as §2
Mus musculus [19] = assay: In Vivo detection in Mice plasma after oral administration of 58.33 mg/kg detected in the form of AZT phosphodiester 2 after 1 hr; assay type: functional, organism-based; set-up: dose 58.33 mg/kg; how it was run: as §2
Mus musculus [20] = assay: In Vivo detection in Mice brains after oral administration of 58.33 mg/kg detected in the form of AZT after 0.5 hr; assay type: functional
Mus musculus [21] = assay: In Vivo detection in Mice brains after oral administration of 58.33 mg/kg detected in the form of AZT phosphodiester 3 after 4 hr; assay type: functional
Mus musculus [22] = assay: In Vivo detection in Mice brains after oral administration of 58.33 mg/kg detected in the form of AZT phosphodiester 3 after 0.5 hr; assay type: functional
Mus musculus [23] = assay: In Vivo detection of total AZT in Mice plasma after oral administration of 41.63 mg/kg after 0.5 hr; assay type: functional, organism-based; set-up: dose 41.63 mg/kg; how it was run: as §2
Mus musculus [24] = assay: In Vivo detection in Mice brains after oral administration of 41.63 mg/kg detected in the form of AZT 5`-P after 48 hr; assay type: functional
Mus musculus [25] = assay: In Vivo detection of total AZT in Mice brains after oral administration of 41.63 mg/kg after 24 hr; assay type: functional; how it was run: as §1
Mus musculus [26] = assay: In Vivo detection of total AZT in Mice brains after oral administration of 41.63 mg/kg after 1 hr; assay type: functional; how it was run: as §1
Mus musculus [27] = assay: In Vivo detection in Mice plasma after oral administration of 41.63 mg/kg detected in the form of AZT after 24 hr; assay type: functional, organism-based; set-up: dose 41.63 mg/kg
Mus musculus [28] = assay: In Vivo detection in Mice brains after oral administration of 41.63 mg/kg detected in the form of AZT 5`-P after 2 hr; assay type: functional
Mus musculus [29] = assay: In Vivo detection in Mice plasma after oral administration of 41.63 mg/kg detected in the form of AZT 5`-P after 2 hr; assay type: functional, organism-based; set-up: dose 41.63 mg/kg
Mus musculus [30] = assay: In Vivo detection in Mice plasma after oral administration of 41.63 mg/kg detected in the form of AZT phosphodiester 2 after 24 hr; assay type: functional, organism-based; set-up: dose 41.63 mg/kg
Mus musculus [31] = assay: In Vivo detection in Mice brains after oral administration of 41.63 mg/kg detected in the form of AZT 5`-P after 8 hr; assay type: functional
Mus musculus [32] = assay: In Vivo detection of total AZT in Mice plasma after oral administration of 41.63 mg/kg after 4 hr; assay type: functional, organism-based; set-up: dose 41.63 mg/kg; how it was run: as §2
Mus musculus [33] = assay: In Vivo detection in Mice plasma after oral administration of 41.63 mg/kg detected in the form of AZT 5`-P after 8 hr; assay type: functional, organism-based; set-up: dose 41.63 mg/kg
Mus musculus [34] = assay: In Vivo detection of total AZT in Mice plasma after oral administration of 41.63 mg/kg after 2 hr; assay type: functional, organism-based; set-up: dose 41.63 mg/kg; how it was run: as §2
Mus musculus [35] = species: Mus musculus; assay: Concentration of external nucleoside in mouse brain; assay type: functional
How it was run: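 Male Swiss mice (6 weeks, 18–20 g) dosed by oral gavage in saline vehicle at 20 mg/kg AZT or molar equivalent (3 mM, 1.5 µmol/mouse). Brains taken 0.5–48 h post-dose, homogenized in acetonitrile–water 3:1, centrifuged, lyophilized and filtered. Analysed by column-switching C18 HPLC with diode-array detection against spiked standards and vehicle controls. Three mice per time point, triplicates; not recovery-corrected.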

Mus musculus [36] = assay: In Vivo detection in Mice brains after oral administration of 41.63 mg/kg detected in the form of AZT after 48 hr; assay type: functional
Mus musculus [37] = assay: In Vivo detection in Mice brains after oral administration of 41.63 mg/kg detected in the form of AZT 5`-P after 1 hr; assay type: functional
Mus musculus [38] = assay: In Vivo detection in Mice brains after oral administration of 41.63 mg/kg detected in the form of AZT phosphodiester 2 after 0.5 hr; assay type: functional

## CCCCCCCCCCCCCCCCOP(=O)(OCCO[C@H]1O[C@H](CO)[C@@H](O)[C@H](O)[C@@H]1O)OCC1OC(n2cc(C)c(=O)[nH]c2=O)CC1N=[N+]=[N-] (stereo partly drawn)
Mus musculus [1]
  Brain content: 63.5 nM ml-1
Mus musculus [2]
  Plasma content: 0 nM ml-1
Mus musculus [3]
  Plasma content: 0 nM ml-1
Mus musculus [4]
  Plasma content: 0 nM ml-1
Mus musculus [5]
  Brain content: 0.3 nmol/g
Mus musculus [6]
  Brain content: 0 nM ml-1
Mus musculus [7]
  Brain content: 114 nmol/g
Mus musculus [8]
  Plasma content: 13.7 nM ml-1
Mus musculus [9]
  Plasma content: 14.2 nM ml-1
Mus musculus [10]
  Brain content: 2.9 nmol/g
Mus musculus [11]
  Brain content: 36.7 nmol/g
Mus musculus [12]
  Plasma content: 12.7 nM ml-1
Mus musculus [13]
  Plasma content: 0 nM ml-1
Mus musculus [14]
  Brain content: 58.6 nmol/g
Mus musculus [15]
  Plasma content: 28.5 nM ml-1
Mus musculus [16]
  Brain content: 1 nmol/g
Mus musculus [17]
  Brain content: 8.5 nmol/g
Mus musculus [18]
  Plasma content: 26.3 nM ml-1
Mus musculus [19]
  Plasma content: 0 nM ml-1
Mus musculus [20]
  Brain content: 1.5 nmol/g
Mus musculus [21]
  Brain content: 0 nM ml-1
Mus musculus [22]
  Brain content: 0 nmol/g

## Cc1cn([C@H]2C[C@H](N=[N+]=[N-])[C@@H](COP(=O)(O)OCCO[C@H]3O[C@H](CO)[C@@H](O)[C@H](O)[C@@H]3O)O2)c(=O)[nH]c1=O
Mus musculus [23]
  Plasma content: 56.5 nM ml-1
Mus musculus [24]
  Brain content: 48.5 nmol/g
Mus musculus [25]
  Brain content: 61.8 nM ml-1
Mus musculus [26]
  Brain content: 97.7 nmol/g
Mus musculus [27]
  Plasma content: 0 nM ml-1
Mus musculus [28]
  Brain content: 19.8 nM ml-1
Mus musculus [29]
  Plasma content: 15 nM ml-1
Mus musculus [30]
  Plasma content: 0 nM ml-1
Mus musculus [31]
  Brain content: 33.3 nmol/g
Mus musculus [32]
  Plasma content: 6.7 nM ml-1
Mus musculus [33]
  Plasma content: 5.7 nM ml-1
Mus musculus [34]
  Plasma content: 19.7 nM ml-1
Mus musculus [35]
  External nucleoside: 8000 nM/g
Mus musculus [36]
  Brain content: 0.8 nmol/g
Mus musculus [37]
  Brain content: 79.3 nmol/g
Mus musculus [38]
  Brain content: 5.8 nM ml-1
